“Also recorded” adds a separate entry of the source.
Key:
[1] = peptide concentration in plasma; format: in vivo, mouse; settings: DIO mice, 24 h post-injection, 50 nmol/kg s.c., n = 6; cAMP bioassay
Method in brief: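 Plasma activity was read in a cAMP assay on CHO cells expressing human GLP-1R, in HBSS pH 7.4 with 25 mM HEPES, 0.1% BSA and 0.5 mM IBMX. Serial dilutions were run in duplicate for 30 min at RT with HTRF detection. Standards were reference peptide spiked into 0.2% (final) naïve plasma. Sample ratio = sample EC50/reference EC50; concentration = known top concentration/ratio.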

body weight, HFD-fed = format: in vivo, mouse; settings: DIO mice, 1 week
plasma insulin = format: in vivo, mouse; settings: DIO mice, Fc-GLP1
Method in brief: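 Plasma ALT was read with Reflotron strips and plasma TGs by colorimetric assay. Serum FGF21 and plasma adiponectin and insulin were measured by ELISA.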

plasma FFAs = format: in vivo, mouse
blood ketone bodies = format: in vivo, mouse; settings: DIO mice, Fc-GLP1
Method in brief: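 DIO mice were fed 60%-fat HFD from 8 weeks of age, for 12 weeks (males) or 24 weeks (females); one male cohort was housed at 30 °C. The test compound was given s.c. every 2 days in 50 mM sodium phosphate/300 mM mannitol pH 6.9. Glucose and ketone bodies were read in tail-vein blood.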

BAT skin temperature = format: in vivo, mouse; settings: DIO mice, Fc-GLP1
BAT, eWAT, iWAT = test: UCP1 and TH protein; format: in vivo, mouse; settings: DIO mice, Fc-GLP1
[2] = tested on: POMC neurons, arcuate nucleus; test: cFos-positive POMC neurons in ARC; format: in vivo, mouse; settings: DIO mice, Fc-GLP1, 1 week
Method in brief: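 Brain slices were blocked 2 h at RT in PBS with 1% BSA and 0.1% Triton X-100. They were incubated overnight at 4 °C with anti-POMC and anti-c-Fos, then with secondary antibodies in 1% BSA/PBS for 2 h at RT, protected from light.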

[3] = cited from earlier work
GCGR and GLP-1R = settings: vs cognate ligands; cited from earlier work
[4] = cited from earlier work; remark: listed apart in the source
GCGR = test: block of glucagon-induced glucose elevation in lean mice; format: in vivo, mouse
eWAT explants = test: lipolysis; format: cell-based, mouse; settings: 10 nM glucagon, 4 h
[5] = cited from earlier work; remark: listed apart in the source

In the case of “HGEGTFTSDVSSYLEGQAAKEFIAWLVKGG-linker-Fc [Fc-GLP1, reference compound]”, the peptide plasma level [1] is reported as 105.1 ± 18.33 nM, the “loss of body weight” value (body weight, HFD-fed; Fc-GLP1 50 nmol/kg) is reported as 11.0 ± 0.46% and the plasma insulin peak (plasma insulin) is reported as “a lower insulin peak”. For the same substance, the “plasma FFAs” value (plasma FFAs; DIO mice, Fc-GLP1, 6 h) was “elevation of FFAs was not observed”, the ketogenesis (blood ketone bodies) was “ketogenesis was not elevated” and the BAT temperature (BAT skin temperature) was “neither UCP1 nor BAT temperature were increased”. For the same substance, the “UCP1 in BAT” value (BAT, eWAT, iWAT) was “neither UCP1 nor BAT temperature were increased” and the “cFos positive POMC neurons” value [2] was “an increase in cFos positive POMC neurons”.
In the case of “OXM: native peptide oxyntomodulin, activates both GLP-1R and GCGR”, the half-life in circulation [3] is listed as “short half-life in circulation” and the “affinity to GLP-1R and GCGR” value (GCGR and GLP-1R) is listed as “reduced affinity compared with their cognate ligands”.
For cotadutide, the “postprandial glucose, body weight, hepatic fat” value ([4]; obese/overweight individuals, type 2 diabetes) is listed as “improved postprandial glucose excursions and reduced body weight and hepatic fat”, the “glycemia, body weight, MASLD” value ([4]; phase 2b trial) is listed as “reduced glycemia and body weight and improved metabolic-dysfunction associated steatotic liver disease (MASLD)” and the “liver metabolism, MASH and fibrosis” value ([3]; C57BL/6J or ob/ob mice) is listed as “more effective than obeticholic acid in improving liver metabolism and ameliorating MASH and fibrosis”. The “liver inflammation and adipocyte apoptosis” value [3] was “decreased liver inflammation and apoptosis in adipocytes”.
With “des-His1-[Glu9]-Glucagon (1-29) amide [GCGRant, reference compound]” the body weight loss (body weight, HFD-fed; GCGRant alone (1 mg/kg i.p. daily)) was 6.8 ± 0.46% and the “block of glucagon effect on glucose” value (GCGR) was “able to block the effect of glucagon in elevating glucose levels in lean mice”.
For glucagon: native GCGR ligand, the “circulating FFAs / lipolysis” value (plasma FFAs; lean mice, glucagon (100 nmol/kg), 1 h) was “this effect was not detected at 1 h; also recorded: did not increase lipolysis at 1 h”, the “circulating FFAs” value (plasma FFAs; lean mice, glucagon, 6 h post-injection) was “an increase of circulating FFAs at 6 h post-injection” and the lipolysis (eWAT explants) was “increased lipolysis in eWAT explants”. For the same substance, the “FFA concentration, supraphysiological administration” value [5] was “increased FFA concentration”, the “plasma FFAs, physiological doses” value ([5]; humans) was “did not find elevation in plasma FFAs in humans” and the “lipolysis ex vivo in WAT explants” value ([5]; wild-type or adipocyte-specific GCGR-deficient mice, 1 h) was “lack of effect of glucagon in lipolysis ex vivo in WAT explants”.

— paper PMC11605122 (Nature Communications, 2024)
